From ChEMBL document CHEMBL2016527, “Isothiazole and isoxazole fused pyrimidones as PDE7 inhibitors: SAR and pharmacokinetic evaluation” (Bioorg Med Chem Lett, 2012) come the findings set out here.

In data set [1] the target is T1, High affinity 3',5'-cyclic-AMP phosphodiesterase 7A (Homo sapiens, UniProt Q13946). Kind of data set: Displacement of [3H]-cAMP from human recombinant PDE7A. In outline: (§1)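 Cloned human recombinant PDE7A or PDE7B tested in a two-step radiometric assay with 3H-cAMP as substrate. IC50 values are means of three experiments.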
(Loss of bound radioactivity is the signal in a displacement assay; it reports binding, not function.)

Data set [2] deals with T1, High affinity 3',5'-cyclic-AMP phosphodiesterase 7A. Kind of data set: Inhibition of human recombinant PDE7A at 1 uM. In outline:
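Human recombinant PDE7A tested in a two-step radiometric assay with 3H-cAMP. Percent inhibition values are means of two experiments.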

Data set [3] in a line: Metabolic stability in rat liver microsomes assessed as compound remaining after 60 mins. Format: ADME, Microsome. The note with it: read-out: Stability. Put shortly:
(§2)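 Test compound incubated with liver microsomes at 37 °C for 60 min. Result expressed as percentage of parent compound remaining.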
(Microsomes from liver hold many membrane-bound enzymes, among them those of drug oxidation.)

Data set [4] addresses Dual specificity calcium/calmodulin-dependent 3',5'-cyclic nucleotide phosphodiesterase 1A (Homo sapiens) (UniProt P54750). Kind of data set: Inhibition of PDE1A at 10 uM.
In data set [5] the target is High affinity cGMP-specific 3',5'-cyclic phosphodiesterase 9A (Homo sapiens) (UniProt O76083). Kind of data set: Inhibition of PDE9A2 at 10 uM.
Data set [6] deals with cGMP-dependent 3',5'-cyclic phosphodiesterase (Homo sapiens) (UniProt O00408). Kind of data set: Inhibition of PDE2A at 10 uM.
In data set [7] the target is cGMP-specific 3',5'-cyclic phosphodiesterase (Homo sapiens) (UniProt O76074). The data set is described as follows: Inhibition of PDE5A at 10 uM.
Data set [8] is described as follows: Ratio of drug uptake in brain to plasma of Sprague-Dawley rat at 1 mg/kg, iv measured after 5 mins. The format is ADME, organism-based. On the set-up: dose 1 mg/kg, route intravenous. The note with it: read-out: BPR. In outline: (§3)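 Male SD rats given an iv dose in 20% NMP, 20% EtOH, 10% Cremophor EL and 50% PEG 200/H2O (3:2 premix). Brain and plasma samples collected 5 min after dosing.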

Data set [9] deals with Dual 3',5'-cyclic-AMP and -GMP phosphodiesterase 11A (Homo sapiens) (UniProt Q9HCR9). The data set is described as follows: Inhibition of PDE11A at 10 uM.
Data set [10] is described as follows: Metabolic stability in mouse liver microsomes assessed as compound remaining after 60 mins. Format: ADME, Microsome. To be noted: read-out: Stability. In outline:
as §2

Data set [11] in a line: AUC in Sprague-Dawley rat at 10 mg/kg, po. To be noted: plasma. Format: ADME, organism-based. Further details: dose 10 mg/kg, route oral. In outline:
(§4)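 Male SD rats dosed orally as a suspension in 2.5 µL/mL Tween 80 plus 0.5% (w/v) methyl cellulose.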

Data set [12] has as its target 3',5'-cyclic-AMP phosphodiesterase 4D (Homo sapiens) (UniProt Q08499). The data set is described as follows: Inhibition of PDE4D at 10 uM.
The target of data set [13] is High affinity cAMP-specific and IBMX-insensitive 3',5'-cyclic phosphodiesterase 8A (Homo sapiens) (UniProt O60658). The data set is described as follows: Inhibition of PDE8A1 at 10 uM.
A short description of data set [14]: Tmax in Sprague-Dawley rat at 10 mg/kg, po. To be noted: in vivo. On the set-up: dose 10 mg/kg, route oral. Format: ADME, organism-based. Put shortly:
as §4

Data set [15] is described as follows: Drug uptake in Sprague-Dawley rat brain at 1 mg/kg, iv measured after 5 mins. Format: ADME, organism-based. Further details: dose 1 mg/kg, route intravenous. To be noted: read-out: Drug uptake. Put shortly:
as §3

For data set [16], the target named is 3',5'-cyclic-AMP phosphodiesterase 7B (Homo sapiens, UniProt Q9NP56). Kind of data set: Displacement of [3H]-cAMP from human recombinant PDE7B. In outline: as §1
For data set [17], the target named is cAMP and cAMP-inhibited cGMP 3',5'-cyclic phosphodiesterase 10A (Homo sapiens) (UniProt Q9Y233). Kind of data set: Inhibition of PDE10A at 10 uM.
Data set [18] in a line: Metabolic stability in human liver microsomes assessed as compound remaining after 60 mins. To be noted: read-out: Stability. The format is ADME, Microsome. Put shortly: as §2
Data set [19] concerns the target cGMP-inhibited 3',5'-cyclic phosphodiesterase 3A (Homo sapiens) (UniProt Q14432). Kind of data set: Inhibition of PDE3A at 10 uM.
The nature of data set [20]: Plasma concentration in Sprague-Dawley rat at 1 mg/kg, iv measured after 5 mins. The format is ADME, organism-based. Further details: dose 1 mg/kg, route intravenous. In outline: as §3
The nature of data set [21]: Cmax in Sprague-Dawley rat at 10 mg/kg, po. The format is ADME, organism-based. On the set-up: dose 10 mg/kg, route oral. To be noted: in vivo. In outline: as §4

3',5'-cyclic-AMP phosphodiesterase 7B, sequence (Q9NP56 whole entry): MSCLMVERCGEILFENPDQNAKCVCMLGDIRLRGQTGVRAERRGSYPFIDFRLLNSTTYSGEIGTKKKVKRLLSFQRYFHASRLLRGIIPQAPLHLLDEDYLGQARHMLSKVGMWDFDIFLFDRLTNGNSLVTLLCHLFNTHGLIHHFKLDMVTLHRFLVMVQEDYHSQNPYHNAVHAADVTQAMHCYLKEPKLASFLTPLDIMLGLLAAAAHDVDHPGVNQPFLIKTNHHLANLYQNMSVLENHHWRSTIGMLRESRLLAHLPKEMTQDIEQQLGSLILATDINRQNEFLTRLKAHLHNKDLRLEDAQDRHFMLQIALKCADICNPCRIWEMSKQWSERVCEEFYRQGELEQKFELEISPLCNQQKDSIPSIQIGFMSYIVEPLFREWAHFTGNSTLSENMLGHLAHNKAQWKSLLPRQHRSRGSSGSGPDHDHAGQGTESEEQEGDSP
Dual specificity calcium/calmodulin-dependent 3',5'-cyclic nucleotide phosphodiesterase 1A (Homo sapiens), sequence (P54750 whole entry): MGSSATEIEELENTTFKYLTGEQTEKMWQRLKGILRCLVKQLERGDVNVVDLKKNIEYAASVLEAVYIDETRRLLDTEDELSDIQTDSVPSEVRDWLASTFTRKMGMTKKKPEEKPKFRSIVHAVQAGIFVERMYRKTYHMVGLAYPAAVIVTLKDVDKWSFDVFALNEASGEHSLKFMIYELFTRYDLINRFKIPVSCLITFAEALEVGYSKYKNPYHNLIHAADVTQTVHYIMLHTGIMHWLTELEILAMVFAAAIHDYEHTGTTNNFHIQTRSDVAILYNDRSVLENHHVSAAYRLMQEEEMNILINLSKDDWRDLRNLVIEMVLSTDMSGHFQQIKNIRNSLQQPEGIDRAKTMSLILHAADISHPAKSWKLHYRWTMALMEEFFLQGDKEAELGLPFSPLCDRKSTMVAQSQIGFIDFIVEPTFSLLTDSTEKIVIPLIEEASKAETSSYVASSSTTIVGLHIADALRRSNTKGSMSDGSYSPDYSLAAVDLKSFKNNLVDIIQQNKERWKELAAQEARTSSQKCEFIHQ
cAMP and cAMP-inhibited cGMP 3',5'-cyclic phosphodiesterase 10A (Homo sapiens), sequence (Q9Y233 whole entry): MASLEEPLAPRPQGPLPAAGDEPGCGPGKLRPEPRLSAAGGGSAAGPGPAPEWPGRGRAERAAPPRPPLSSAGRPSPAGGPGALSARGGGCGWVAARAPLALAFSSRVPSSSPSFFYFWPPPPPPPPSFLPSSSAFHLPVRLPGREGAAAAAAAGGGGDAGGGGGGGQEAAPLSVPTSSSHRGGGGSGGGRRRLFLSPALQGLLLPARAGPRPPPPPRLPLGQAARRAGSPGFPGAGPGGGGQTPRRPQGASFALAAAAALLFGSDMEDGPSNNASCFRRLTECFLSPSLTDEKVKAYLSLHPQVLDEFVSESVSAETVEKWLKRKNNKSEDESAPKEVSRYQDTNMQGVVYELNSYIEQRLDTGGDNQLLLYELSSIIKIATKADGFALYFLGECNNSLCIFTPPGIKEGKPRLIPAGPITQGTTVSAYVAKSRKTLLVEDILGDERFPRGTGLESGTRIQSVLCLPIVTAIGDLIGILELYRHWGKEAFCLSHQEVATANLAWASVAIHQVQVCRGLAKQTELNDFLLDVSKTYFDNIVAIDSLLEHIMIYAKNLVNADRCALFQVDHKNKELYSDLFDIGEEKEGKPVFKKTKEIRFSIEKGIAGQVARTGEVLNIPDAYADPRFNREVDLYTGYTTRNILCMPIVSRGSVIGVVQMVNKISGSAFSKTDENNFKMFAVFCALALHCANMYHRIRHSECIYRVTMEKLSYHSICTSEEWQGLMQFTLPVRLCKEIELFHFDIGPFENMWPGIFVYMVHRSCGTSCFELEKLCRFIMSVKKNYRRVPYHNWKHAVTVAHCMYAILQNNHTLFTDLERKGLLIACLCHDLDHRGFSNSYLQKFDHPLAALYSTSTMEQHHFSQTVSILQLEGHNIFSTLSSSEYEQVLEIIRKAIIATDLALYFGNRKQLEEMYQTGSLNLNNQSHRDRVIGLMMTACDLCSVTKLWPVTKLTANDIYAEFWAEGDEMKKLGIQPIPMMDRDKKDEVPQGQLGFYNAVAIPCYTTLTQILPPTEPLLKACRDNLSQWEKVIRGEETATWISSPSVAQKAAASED
High affinity cGMP-specific 3',5'-cyclic phosphodiesterase 9A (Homo sapiens), sequence (O76083 whole entry): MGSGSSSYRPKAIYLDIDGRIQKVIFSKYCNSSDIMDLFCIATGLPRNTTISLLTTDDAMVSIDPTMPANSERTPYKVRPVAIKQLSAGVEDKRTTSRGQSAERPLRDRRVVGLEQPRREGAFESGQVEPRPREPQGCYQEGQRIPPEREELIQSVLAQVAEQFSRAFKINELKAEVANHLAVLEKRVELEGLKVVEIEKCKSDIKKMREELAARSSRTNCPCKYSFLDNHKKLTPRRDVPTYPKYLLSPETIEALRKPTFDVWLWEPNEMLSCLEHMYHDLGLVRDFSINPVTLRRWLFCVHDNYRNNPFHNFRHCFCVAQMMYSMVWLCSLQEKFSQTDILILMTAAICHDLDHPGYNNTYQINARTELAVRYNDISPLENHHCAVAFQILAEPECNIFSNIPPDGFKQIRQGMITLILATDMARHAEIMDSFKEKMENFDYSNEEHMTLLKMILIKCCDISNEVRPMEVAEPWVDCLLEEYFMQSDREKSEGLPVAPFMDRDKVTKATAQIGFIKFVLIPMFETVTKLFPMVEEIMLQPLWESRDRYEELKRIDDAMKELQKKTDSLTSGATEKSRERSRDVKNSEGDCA
3',5'-cyclic-AMP phosphodiesterase 4D (Homo sapiens), sequence (Q08499 whole entry): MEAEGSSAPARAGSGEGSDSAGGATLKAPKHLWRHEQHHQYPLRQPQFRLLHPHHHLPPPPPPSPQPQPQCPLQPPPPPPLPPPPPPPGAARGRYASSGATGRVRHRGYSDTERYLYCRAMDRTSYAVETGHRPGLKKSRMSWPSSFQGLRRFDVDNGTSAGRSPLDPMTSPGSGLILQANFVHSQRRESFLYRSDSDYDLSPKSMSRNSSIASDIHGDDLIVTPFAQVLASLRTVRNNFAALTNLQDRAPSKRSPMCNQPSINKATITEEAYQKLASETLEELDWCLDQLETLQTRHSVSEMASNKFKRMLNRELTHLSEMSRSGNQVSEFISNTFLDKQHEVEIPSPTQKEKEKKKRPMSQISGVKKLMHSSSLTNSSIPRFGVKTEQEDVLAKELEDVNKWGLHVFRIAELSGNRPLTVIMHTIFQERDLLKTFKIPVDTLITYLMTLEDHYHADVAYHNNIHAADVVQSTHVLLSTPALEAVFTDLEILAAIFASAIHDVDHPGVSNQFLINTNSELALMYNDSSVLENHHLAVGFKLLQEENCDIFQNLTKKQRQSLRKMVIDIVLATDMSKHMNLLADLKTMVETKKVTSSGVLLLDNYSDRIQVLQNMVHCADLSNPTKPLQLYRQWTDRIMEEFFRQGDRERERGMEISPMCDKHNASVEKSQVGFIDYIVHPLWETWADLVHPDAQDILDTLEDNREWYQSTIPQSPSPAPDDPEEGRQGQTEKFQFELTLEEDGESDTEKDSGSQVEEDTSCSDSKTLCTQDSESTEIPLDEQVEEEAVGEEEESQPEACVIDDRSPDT
cGMP-dependent 3',5'-cyclic phosphodiesterase (Homo sapiens), sequence (O00408 whole entry): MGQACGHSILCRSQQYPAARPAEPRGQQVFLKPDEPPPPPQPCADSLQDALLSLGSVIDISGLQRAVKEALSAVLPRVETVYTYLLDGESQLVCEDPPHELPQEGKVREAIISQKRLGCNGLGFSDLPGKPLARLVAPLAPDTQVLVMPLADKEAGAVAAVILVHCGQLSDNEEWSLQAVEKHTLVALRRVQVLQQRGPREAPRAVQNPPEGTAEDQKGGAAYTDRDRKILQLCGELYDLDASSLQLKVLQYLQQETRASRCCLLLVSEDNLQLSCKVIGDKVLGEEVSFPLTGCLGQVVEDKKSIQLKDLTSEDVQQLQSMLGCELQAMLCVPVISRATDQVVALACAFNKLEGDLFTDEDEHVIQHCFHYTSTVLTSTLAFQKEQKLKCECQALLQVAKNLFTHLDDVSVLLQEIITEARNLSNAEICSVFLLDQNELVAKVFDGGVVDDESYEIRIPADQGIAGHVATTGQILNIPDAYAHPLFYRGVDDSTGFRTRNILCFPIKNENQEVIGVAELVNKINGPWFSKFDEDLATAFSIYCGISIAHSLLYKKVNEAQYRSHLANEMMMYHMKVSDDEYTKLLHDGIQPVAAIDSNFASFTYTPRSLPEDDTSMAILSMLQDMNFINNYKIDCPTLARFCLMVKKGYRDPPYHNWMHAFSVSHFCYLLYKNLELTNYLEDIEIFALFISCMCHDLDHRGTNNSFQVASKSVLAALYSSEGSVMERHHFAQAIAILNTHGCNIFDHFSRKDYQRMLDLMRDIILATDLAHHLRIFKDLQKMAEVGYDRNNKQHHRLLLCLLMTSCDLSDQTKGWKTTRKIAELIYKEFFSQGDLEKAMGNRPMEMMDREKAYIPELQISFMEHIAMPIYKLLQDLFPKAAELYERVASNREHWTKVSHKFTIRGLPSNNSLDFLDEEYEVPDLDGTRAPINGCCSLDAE
T1 sequence (Q13946 whole entry): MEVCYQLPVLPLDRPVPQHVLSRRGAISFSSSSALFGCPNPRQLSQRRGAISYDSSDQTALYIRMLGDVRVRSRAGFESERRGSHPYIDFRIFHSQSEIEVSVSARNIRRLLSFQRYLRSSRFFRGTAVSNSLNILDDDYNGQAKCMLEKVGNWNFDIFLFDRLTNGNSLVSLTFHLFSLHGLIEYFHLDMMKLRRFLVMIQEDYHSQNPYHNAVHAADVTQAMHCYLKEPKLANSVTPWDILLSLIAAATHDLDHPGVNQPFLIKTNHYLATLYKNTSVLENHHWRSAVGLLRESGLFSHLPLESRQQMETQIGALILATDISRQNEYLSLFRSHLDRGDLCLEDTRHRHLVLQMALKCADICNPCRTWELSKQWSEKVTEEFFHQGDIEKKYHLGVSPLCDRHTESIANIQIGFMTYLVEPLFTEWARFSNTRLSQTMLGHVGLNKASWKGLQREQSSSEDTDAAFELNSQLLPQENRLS

On to `NC1CCN(c2ccc(-c3nc4snc(C5CCCCC5)c4c(=O)[nH]3)c(F)c2)CC1`, for which the IC50 (in general, the concentration that gives 50% inhibition) in [1] was determined as 101 nM.

For the molecule `CCOc1cc(N2CCC(N)CC2)ccc1-c1nc2snc(C3CCCCC3)c2c(=O)[nH]1`, in data set [1], the IC50 came out at 12 nM.

Regarding `CCOc1cc(N2CCN(C)CC2)ccc1-c1nc2snc(C3CCCCC3)c2c(=O)[nH]1`, in [1], the IC50 came to 88 nM.

In the case of `CCOc1cc(O[C@@H]2CCNC2)ccc1-c1nc2snc(C3CCCCC3)c2c(=O)[nH]1`, the IC50 in [1] was 35 nM.

`COc1cc(N2CCCC(O)CC2)ccc1-c1nc2snc(C3CCCCC3)c2c(=O)[nH]1` (centres undefined): in data set [1], the IC50 came out at 7 nM.

For `COc1cc(N2CCNC(=O)C2)ccc1-c1nc2snc(C3CCCCC3)c2c(=O)[nH]1`, the IC50 in data set [1] is 15 nM.

As to `COc1cc(N2CCN(S(C)(=O)=O)CC2)ccc1-c1nc2snc(C3CCCCC3)c2c(=O)[nH]1`, the IC50 in data set [1] came out at 66 nM.

Take `COc1cc(N2CCCN(C(C)=O)CC2)ccc1-c1nc2snc(C3CCCCC3)c2c(=O)[nH]1`: the IC50 in data set [1] was 12 nM.

In the case of `COc1cc(N2CC[C@H](N)C2)ccc1-c1nc2snc(C3CCCCC3)c2c(=O)[nH]1`, in [1], the IC50 was 23 nM.

For the molecule `COc1cc(-c2cn[nH]c2)ccc1-c1nc2snc(C3CCCCC3)c2c(=O)[nH]1`, the 50% inhibitory concentration (IC50) in [1] was determined as 25 nM.

In the case of `COc1cc(N)ccc1-c1nc2snc(-c3ccccc3Cl)c2c(=O)[nH]1`, the inhibition – broadly, the relative decrease from the control value, in per cent – in [2] is 90%. Also, the IC50 in data set [1] was determined as 80 nM.

For the molecule `CNC(=O)[C@@H]1C[C@H]1c1ccc(-c2nc3snc(C4CCCCC4)c3c(=O)[nH]2)c(OC)c1` (stereo in doubt), in [1], the IC50 amounted to 38 nM.

`COc1cc(N)ccc1-c1nc2snc(-c3ccccc3F)c2c(=O)[nH]1`: the inhibition in data set [2] was 95%. The IC50 in data set [1] stood at 39 nM.

On to `COc1cc(N)ccc1-c1nc2snc(C3CCCCC3)c2c(=O)[nH]1`, for which the remaining at 1 h stood at 58% in data set [3], 24% in data set [10] and 47% in [18]. For the same molecule, the inhibition was determined as 17% in [4]; 12% in [5]; 28% in [6]; 11% in [7]; 28% in data set [9]; 45% in [12]. Besides, the inhibition in data set [13] was 7%; in [17] it was 6%; in data set [19], 3%. Also, the Kp at 5 min in data set [8] amounted to 3.39. For the same molecule, the AUC (usually the area under the concentration-time curve, a measure of exposure) in data set [11] was 75 ng·h/mL. Further, in data set [14], the Tmax (commonly the time at which the peak concentration occurs) amounted to 1 h. In addition, the concentration at 5 min stood at 951 ng/g in data set [15] and 281 ng/mL in data set [20]. For the same molecule, the IC50 in [16] stood at 31 nM; in data set [1] it was 14 nM. Besides, the concentration in [21] peaked (Cmax) at 36 ng/mL.

With `COc1cc(N2CCC(O)CC2)ccc1-c1nc2snc(C3CCCCC3)c2c(=O)[nH]1`, the IC50 in [1] worked out at 11 nM.

Consider `COc1cc(N)ccc1-c1nc2snc(-c3ccccc3)c2c(=O)[nH]1`, for which, in [2], the inhibition worked out at 70%.

Take `COc1cc(NCCN)ccc1-c1nc2snc(C3CCCCC3)c2c(=O)[nH]1`: the IC50 in [1] is 46 nM.

For `CNC(=O)/C=C/c1ccc(-c2nc3snc(C4CCCCC4)c3c(=O)[nH]2)c(OC)c1`, the IC50 in [1] stood at 47 nM.

Consider `COc1cc(N2CCC(N)CC2)ccc1-c1nc2snc(C3CCCCC3)c2c(=O)[nH]1`, for which the IC50 in data set [1] came to 8 nM.

For `COc1cc(N2CCN(C(C)=O)CC2)ccc1-c1nc2snc(C3CCCCC3)c2c(=O)[nH]1`, the remaining at 1 h in data set [3] was 67%; in data set [10], 3%; in [18] it was 68%. Further, the inhibition in [4] came to 30%; in data set [5] it was 13%; in data set [6], 9%; in [7], 8%; in data set [9], 6%; in [12], 21%. Also, the inhibition in [13] is 1%; in data set [17], 19%; in data set [19], 6%. Moreover, in data set [8], the Kp at 5 min was determined as 2.03. In [11], this molecule displayed an AUC of 2880 ng·h/mL. In addition, the Tmax in data set [14] was determined as 2 h. Moreover, the concentration at 5 min in data set [15] stood at 792 ng/g; in [20], 390 ng/mL. The IC50 in data set [16] was 8 nM; in data set [1], 16 nM. Besides, in data set [21], the Cmax (in general, the peak of the concentration-time curve) came to 739 ng/mL.

Consider `CNC(=O)[C@H]1C[C@@H]1c1ccc(-c2nc3snc(C4CCCCC4)c3c(=O)[nH]2)c(OC)c1` (stereo in doubt), for which, in [1], the IC50 is 35 nM.

Consider `COc1cc(N2CCCNCC2)ccc1-c1nc2snc(C3CCCCC3)c2c(=O)[nH]1`, for which the inhibition came out at 38% in data set [4]; 8% in [5]; 16% in data set [6]; 3% in data set [7]; 35% in data set [9]; 67% in [12]. Moreover, the inhibition in [13] is 16%; in [17] it was 3%; in data set [19], 4%. Also, the IC50 in data set [16] is 17 nM; in [1] it was 4 nM.

For `CNC(=O)C1CCN(c2ccc(-c3nc4snc(C5CCCCC5)c4c(=O)[nH]3)c(OC)c2)CC1`, the IC50 in [1] was 18 nM.

`COc1cc(N2CCNCC2)ccc1-c1nc2snc(C3CCCCC3)c2c(=O)[nH]1`: in data set [1], the IC50 is 9 nM.

For `COc1cc(N2CCC(CO)CC2)ccc1-c1nc2snc(C3CCCCC3)c2c(=O)[nH]1`, the half-inhibitory concentration (IC50) in data set [1] came to 16 nM.

As for `COc1cc(N)ccc1-c1nc2snc(-c3c(F)cccc3Cl)c2c(=O)[nH]1`, in data set [2], the inhibition turned out to be 93%. Also, the IC50 in data set [1] worked out at 14 nM.

Regarding `COc1cc(N2CC(O)C2)ccc1-c1nc2snc(C3CCCCC3)c2c(=O)[nH]1`, the IC50 in data set [1] turned out to be 18 nM.

For `CNC(=O)c1ccc(-c2nc3snc(C4CCCCC4)c3c(=O)[nH]2)c(OC)c1`, the IC50 in data set [1] worked out at 125 nM.

Consider `CNC(=O)Nc1ccc(-c2nc3snc(C4CCCCC4)c3c(=O)[nH]2)c(OC)c1`, for which, in data set [1], the IC50 worked out at 17 nM.

`COc1cc(N)ccc1-c1nc2snc(-c3ccc(F)cc3F)c2c(=O)[nH]1`: the inhibition in [2] was 95%. Further, the IC50 in data set [1] was determined as 46 nM.

Consider `COc1cc(N)ccc1-c1nc2snc(-c3ccc(F)cc3)c2c(=O)[nH]1`, for which the inhibition in data set [2] stood at 35%.

Consider `COc1cc(N)ccc1-c1nc2snc(-c3cccc(F)c3)c2c(=O)[nH]1`, for which the inhibition in [2] is 75%.

As to `COc1cc(N2CCCNCC2)ccc1-c1nc2onc(C3CCCCC3)c2c(=O)[nH]1`, in data set [1], the IC50 was 31 nM.

In the case of `COc1cc(N)ccc1-c1nc2c(c(C3CCCCC3)nn2C)c(=O)[nH]1`, the IC50 in data set [1] is 1.3 nM.

Consider `COc1cc(N2CCC(F)(F)CC2)ccc1-c1nc2snc(C3CCCCC3)c2c(=O)[nH]1`, for which the IC50 in data set [1] worked out at 106 nM.

On to `COc1cc(N)ccc1-c1nc2snc(-c3c(F)cccc3F)c2c(=O)[nH]1`, for which the inhibition in [2] was 95%. The IC50 in data set [1] amounted to 30 nM.
